{"source": "ChEMBL document CHEMBL4699571", "about": "“Synthesis of Natural and Unnatural Quinolones Inhibiting the Growth and Motility of Bacteria” (2020)", "key": {"[1]": {"tested_on": "Staphylococcus aureus", "assay": "Antimicrobial activity against Staphylococcus aureus ATCC 12600 assessed as zone of inhibition at 2 mg/ml after 24 hrs by agar well diffusion method", "assay_type": "functional", "settings": "for zone of inhibition at 2000 µg/mL: read-out: DIZ", "summary_of_the_method": "(§1)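 Preliminary agar well-diffusion screen run against a panel of eight Gram-positive and Gram-negative test microbes.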"}, "[2]": {"tested_on": "Staphylococcus epidermidis", "assay": "Antimicrobial activity against Staphylococcus epidermidis ATCC 14990 assessed as zone of inhibition at 2 mg/ml after 24 hrs by agar well diffusion method", "assay_type": "functional", "settings": "for zone of inhibition at 2000 µg/mL: read-out: DIZ", "summary_of_the_method": "as §1"}, "[3]": {"tested_on": "Bacillus spizizenii", "assay": "Inhibition of swarming motility of Bacillus subtilis subsp. spizizenii ATCC 6633 at 10 uM after 24 hrs", "assay_type": "functional, organism-based"}, "[4]": {"tested_on": "Pseudomonas aeruginosa", "assay": "Antimicrobial activity against Pseudomonas aeruginosa ATCC 15692 assessed as zone of inhibition at 2 mg/ml after 24 hrs by agar well diffusion method", "assay_type": "functional", "settings": "for zone of inhibition at 2000 µg/mL: read-out: DIZ", "summary_of_the_method": "as §1"}, "[5]": {"tested_on": "Pseudomonas aeruginosa", "assay": "Antimicrobial activity against Pseudomonas aeruginosa ATCC 15692 assessed as reduction in microbial growth at 1.1 to 33.4 ug/ml after 24 hrs by broth microdilution method", "assay_type": "functional, organism-based", "settings": "dose microg/ml 1.1-33.4, time 24.0 hrs", "summary_of_the_method": "(§2)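 P. aeruginosa growth-inhibition assay in broth. Each compound was tested at final concentrations of 1.1, 2.1, 4.2, 8.4, 16.7 and 33.4 μg/mL. The read-out is the extent of growth inhibition at each concentration.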"}, "[6]": {"tested_on": "Bacillus spizizenii", "assay": "Antimicrobial activity against Bacillus subtilis subsp. spizizenii ATCC 6633 assessed as zone of inhibition at 2 mg/ml after 24 hrs by agar well diffusion method", "assay_type": "functional", "settings": "for zone of inhibition at 2000 µg/mL: read-out: DIZ", "summary_of_the_method": "as §1"}, "[7]": {"tested_on": "Pseudomonas aeruginosa", "assay": "Antimicrobial activity against Pseudomonas aeruginosa ATCC 15692 assessed as reduction in microbial growth at 2.1 to 33.4 ug/ml after 24 hrs by broth microdilution method relative to control", "assay_type": "functional", "settings": "dose microg/ml 2.1-33.4", "summary_of_the_method": "as §2"}, "[8]": {"tested_on": "Pseudomonas aeruginosa", "assay": "Antimicrobial activity against Pseudomonas aeruginosa ATCC 15692 assessed as reduction in microbial growth at 4 times of MIC concentration after 24 hrs by time kill assay", "assay_type": "functional, organism-based", "summary_of_the_method": "(§3)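 Time-kill study against P. aeruginosa with compound at 1/4 MIC, MIC and 4 × MIC. Viable counts were followed as log CFU over a 24 h period, with sampling from 2 h onward. Ciprofloxacin served as the positive control.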"}, "[9]": {"tested_on": "Pseudomonas aeruginosa", "assay": "Antimicrobial activity against Pseudomonas aeruginosa ATCC 15692 assessed as reduction in microbial growth at 0.25 times of MIC concentration after 2 to 24 hrs by time kill assay", "assay_type": "functional, organism-based", "settings": "time 2.0 hrs", "summary_of_the_method": "as §3"}, "[10]": {"tested_on": "Pseudomonas aeruginosa", "assay": "Antimicrobial activity against Pseudomonas aeruginosa ATCC 15692 assessed as reduction in microbial growth after 24 hrs by broth microdilution method", "assay_type": "functional", "summary_of_the_method": "as §2"}, "[11]": {"tested_on": "Pseudomonas aeruginosa", "assay": "Antimicrobial activity against Pseudomonas aeruginosa ATCC 15692 assessed as reduction in microbial growth at MIC concentration after 10 hrs by time kill assay", "assay_type": "functional, organism-based", "summary_of_the_method": "as §3"}}, "note": "The source made the active and inactive calls. The rule behind the calls is not given here.", "data": [{"compound": "CC1(C)S[C@@H]2[C@H](NC(=O)[C@H](N)c3ccccc3)C(=O)N2[C@H]1C(=O)O", "note": "[AMPICILLIN]", "values": [{"measurement": "zone of inhibition at 2000 µg/mL", "setting": "[1]", "value": 39, "unit": "mm"}, {"measurement": "zone of inhibition at 2000 µg/mL", "setting": "[2]", "value": 29, "unit": "mm"}]}, {"compound": "COC(OC)c1c(C)c2ccccc2[nH]c1=O", "values": [{"measurement": "swarming motility inhibition (active/not active)", "setting": "[3]", "value": "inactive"}]}, {"compound": "COCc1c(C)c2ccccc2[nH]c1=O", "values": [{"measurement": "swarming motility inhibition (active/not active)", "setting": "[3]", "value": "Active"}]}, {"compound": "CS/C=C/c1cc(=O)c2ccccc2[nH]1", "values": [{"measurement": "diameter of the inhibition zone (DIZ)", "setting": "[1]", "value": "inactive"}, {"measurement": "diameter of the inhibition zone (DIZ)", "setting": "[4]", "value": "inactive"}, {"measurement": "Activity", "setting": "[5]", "value": "inactive"}, {"measurement": "swarming motility inhibition (active/not active)", "setting": "[3]", "value": "inactive"}, {"measurement": "zone of inhibition at 2000 µg/mL", "setting": "[6]", "value": 23, "unit": "mm"}, {"measurement": "diameter of the inhibition zone (DIZ)", "setting": "[2]", "value": "inactive"}]}, {"compound": "CCOC(OCC)c1c(C)c2ccccc2[nH]c1=O", "values": [{"measurement": "swarming motility inhibition (active/not active)", "setting": "[3]", "value": "inactive"}]}, {"compound": "CS/C=C\\c1cc(=O)c2ccccc2[nH]1", "values": [{"measurement": "swarming motility inhibition (active/not active)", "setting": "[3]", "value": "inactive"}]}, {"compound": "CCCC/C=C/Cc1cc(=O)c2ccccc2n1C", "values": [{"measurement": "swarming motility inhibition (active/not active)", "setting": "[3]", "value": "Active"}]}, {"compound": "Cc1c(CN(C)C)c(=O)[nH]c2ccccc12", "values": [{"measurement": "swarming motility inhibition (active/not active)", "setting": "[3]", "value": "Active"}]}, {"compound": "CSC(SC)c1c(C)c2ccccc2[nH]c1=O", "values": [{"measurement": "Activity", "setting": "[5]", "value": "inactive"}, {"measurement": "swarming motility inhibition (active/not active)", "setting": "[3]", "value": "inactive"}]}, {"compound": "Cn1c(Cc2ccccc2)cc(=O)c2ccccc21", "values": [{"measurement": "Activity", "setting": "[5]", "value": "inactive"}, {"measurement": "swarming motility inhibition (active/not active)", "setting": "[3]", "value": "inactive"}]}, {"compound": "CN[C@H](CC(C)C)C(=O)N[C@H]1C(=O)N[C@@H](CC(N)=O)C(=O)N[C@H]2C(=O)N[C@H]3C(=O)N[C@H](C(=O)N[C@H](C(=O)O)c4cc(O)cc(O)c4-c4cc3ccc4O)[C@H](O)c3ccc(c(Cl)c3)Oc3cc2cc(c3O[C@@H]2O[C@H](CO)[C@@H](O)[C@H](O)[C@H]2O[C@H]2C[C@](C)(N)[C@H](O)[C@H](C)O2)Oc2ccc(cc2Cl)[C@H]1O", "note": "[VANCOMYCIN]", "values": [{"measurement": "zone of inhibition at 2000 µg/mL", "setting": "[6]", "value": 19, "unit": "mm"}]}, {"compound": "CCS/C=C/c1cc(=O)c2ccccc2[nH]1", "values": [{"measurement": "zone of inhibition at 2000 µg/mL", "setting": "[1]", "value": 13, "unit": "mm"}, {"measurement": "diameter of the inhibition zone (DIZ)", "setting": "[4]", "value": "inactive"}, {"measurement": "Activity", "setting": "[5]", "value": "inactive"}, {"measurement": "swarming motility inhibition (active/not active)", "setting": "[3]", "value": "inactive"}, {"measurement": "diameter of the inhibition zone (DIZ)", "setting": "[6]", "value": "inactive"}, {"measurement": "diameter of the inhibition zone (DIZ)", "setting": "[2]", "value": "inactive"}]}, {"compound": "CSc1ccc(Cc2cc(=O)c3ccccc3[nH]2)cc1", "values": [{"measurement": "diameter of the inhibition zone (DIZ)", "setting": "[1]", "value": "inactive"}, {"measurement": "zone of inhibition at 2000 µg/mL", "setting": "[4]", "value": 29, "unit": "mm"}, {"measurement": "Activity", "setting": "[5]", "value": "inactive"}, {"measurement": "swarming motility inhibition (active/not active)", "setting": "[3]", "value": "Active"}, {"measurement": "diameter of the inhibition zone (DIZ)", "setting": "[6]", "value": "inactive"}, {"measurement": "diameter of the inhibition zone (DIZ)", "setting": "[2]", "value": "inactive"}]}, {"compound": "CCO/C=C/c1cc(=O)c2ccccc2[nH]1", "values": [{"measurement": "swarming motility inhibition (active/not active)", "setting": "[3]", "value": "inactive"}]}, {"compound": "CO/C=C/c1cc(=O)c2ccccc2[nH]1", "values": [{"measurement": "swarming motility inhibition (active/not active)", "setting": "[3]", "value": "inactive"}]}, {"compound": "CSc1ccc(Cc2cc(=O)c3ccccc3n2C)cc1", "values": [{"measurement": "diameter of the inhibition zone (DIZ)", "setting": "[1]", "value": "inactive"}, {"measurement": "zone of inhibition at 2000 µg/mL", "setting": "[4]", "value": 36, "unit": "mm"}, {"measurement": "Activity", "setting": "[5]", "value": "inactive"}, {"measurement": "swarming motility inhibition (active/not active)", "setting": "[3]", "value": "Active"}, {"measurement": "diameter of the inhibition zone (DIZ)", "setting": "[6]", "value": "inactive"}, {"measurement": "diameter of the inhibition zone (DIZ)", "setting": "[2]", "value": "inactive"}]}, {"compound": "CSCc1c(C)c2ccccc2[nH]c1=O", "values": [{"measurement": "swarming motility inhibition (active/not active)", "setting": "[3]", "value": "Active"}]}, {"compound": "O=c1cc(Cc2ccccc2)[nH]c2ccccc12", "values": [{"measurement": "Activity", "setting": "[5]", "value": "inactive"}, {"measurement": "swarming motility inhibition (active/not active)", "setting": "[3]", "value": "Active"}]}, {"compound": "CCCC/C=C/Cc1cc(=O)c2ccccc2[nH]1", "values": [{"measurement": "inhibition (INH)", "setting": "[7]", "value": 37, "unit": "%"}, {"measurement": "zone of inhibition at 2000 µg/mL", "setting": "[1]", "value": 9, "unit": "mm"}, {"measurement": "Activity", "setting": "[8]", "value": "Active"}, {"measurement": "zone of inhibition at 2000 µg/mL", "setting": "[4]", "value": 35, "unit": "mm"}, {"measurement": "Activity", "setting": "[9]", "value": "Active"}, {"measurement": "Activity", "setting": "[5]", "value": "Active"}, {"measurement": "swarming motility inhibition (active/not active)", "setting": "[3]", "value": "Active"}, {"measurement": "zone of inhibition at 2000 µg/mL", "setting": "[6]", "value": 9, "unit": "mm"}, {"measurement": "MIC", "setting": "[10]", "value": 33, "unit": "µg/mL"}, {"measurement": "Activity", "setting": "[11]", "value": "Active"}, {"measurement": "zone of inhibition at 2000 µg/mL", "setting": "[2]", "value": 24, "unit": "mm"}]}, {"compound": "CCSCc1c(C)c2ccccc2[nH]c1=O", "values": [{"measurement": "swarming motility inhibition (active/not active)", "setting": "[3]", "value": "Active"}]}, {"compound": "O=C(O)c1cn(C2CC2)c2cc(N3CCNCC3)c(F)cc2c1=O", "note": "[CIPROFLOXACIN]", "values": [{"measurement": "zone of inhibition at 2000 µg/mL", "setting": "[4]", "value": 35, "unit": "mm"}]}, {"compound": "CCSC(SCC)c1c(C)c2ccccc2[nH]c1=O", "values": [{"measurement": "Activity", "setting": "[5]", "value": "inactive"}, {"measurement": "swarming motility inhibition (active/not active)", "setting": "[3]", "value": "inactive"}]}]}
